The text below walks through data of ChEMBL document CHEMBL3632529, “1,2,3-Triazole pharmacophore-based benzofused nitrogen/sulfur heterocycles with potential anti-Moraxella catarrhalis activity” (2015).

Converted amounts (≈) assume the structure as drawn.

Common to all, as to type: functional
Test [1] relates to Streptococcus pneumoniae. The test can be described thus: Antibacterial activity against Streptococcus pneumoniae ATCC 49619 after overnight incubation by broth microdilution method. An outline of the steps:
(§1)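 Streptococci were grown on Mueller-Hinton agar with 5% sheep blood. CLSI broth microdilution MIC used double dilutions, with azithromycin as the reference. The test medium was modified by substituting 5% horse serum for lysed horse blood. Direct colony suspension inocula gave 5 × 10⁴ cfu/well. Growth was read visually after overnight incubation at 37 °C in ambient air.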

Test [2] relates to Moraxella catarrhalis. Description: Antibacterial activity against Moraxella catarrhalis ATCC 23246 after overnight incubation by broth microdilution method. In a few lines: (§2)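 MIC per CLSI standard broth microdilution, with azithromycin as the reference antibiotic. Compounds were tested as double dilutions. Inocula were made by direct colony suspension at 5 × 10⁴ cfu/well. MIC was read visually after overnight incubation at 37 °C in ambient air.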
(In broth dilution the organism is exposed to a series of concentrations in liquid medium.)

In test [3] the test system is Escherichia coli. Description: Antibacterial activity against Escherichia coli ATCC 25922 after overnight incubation by broth microdilution method. In a few lines:
as §2

The test system of test [4] is Streptococcus pyogenes. The test can be described thus: Antibacterial activity against Streptococcus pyogenes ATCC 700294 after overnight incubation by broth microdilution method. An outline of the steps: as §1
Test [5] has as its system Haemophilus influenzae. Description: Antibacterial activity against Haemophilus influenzae ATCC 49247 after overnight incubation by broth microdilution method. An outline of the steps: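 Bacteria were grown on Mueller Hinton chocolate agar. MIC was then determined by CLSI broth microdilution, with azithromycin as the reference and compounds as double dilutions. Inocula were prepared by direct colony suspension at 5 × 10⁴ cfu/well. Plates were read visually after overnight incubation at 37 °C in ambient air.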

Test [6] relates to Staphylococcus aureus. Description: Antibacterial activity against Staphylococcus aureus ATCC 29213 after overnight incubation by broth microdilution method. In a few lines:
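Colonies were grown on Mueller Hinton agar and suspended directly to give 5 × 10⁴ cfu/well. MIC was by CLSI broth microdilution with double dilutions of compound and azithromycin as the reference. Read-out was visual after overnight incubation at 37 °C in ambient air.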

Consider `Fc1ccc(-n2cc(Cn3cnc4ccccc43)nn2)cc1`, for which the MIC was above 128 µg/mL in test [1]; 1 µg/mL (≈ 3.41 µM) in test [2]; above 128 µg/mL in test [3]; above 128 µg/mL in test [4]; above 128 µg/mL in test [5]; above 128 µg/mL in test [6].

`Clc1cc(Cl)cc(-n2cc(Cn3cnc4ccccc43)nn2)c1`: the MIC in test [1] was above 128 µg/mL; in test [2] it was 16 µg/mL (≈ 46.5 µM); in test [3] it was above 128 µg/mL; in test [4], above 128 µg/mL; in test [5], above 128 µg/mL; in test [6], above 128 µg/mL.

On to `CC[C@H]1OC(=O)[C@H](C)[C@@H](O[C@H]2C[C@@](C)(OC)[C@@H](O)[C@H](C)O2)[C@H](C)[C@@H](O[C@@H]2O[C@H](C)C[C@H](N(C)C)[C@H]2O)[C@](C)(O)C[C@@H](C)CN(C)[C@H](C)[C@@H](O)[C@]1(C)O` [AZITHROMYCIN], for which the MIC in test [1] was found to be 0.25 µg/mL (≈ 0.334 µM); in test [2] it was 0.25 µg/mL (≈ 0.334 µM); in test [3], 8 µg/mL (≈ 10.7 µM); in test [4] it was 0.125 µg/mL (≈ 0.167 µM); in test [5], 2 µg/mL (≈ 2.67 µM); in test [6], 2 µg/mL (≈ 2.67 µM).

Consider `Cc1ccc2nc(-c3ccc(NCc4cn(-c5ccc(Cl)cc5)nn4)cc3)sc2c1`, for which the MIC is above 128 µg/mL in test [1]; 64 µg/mL (≈ 148 µM) in test [2]; above 128 µg/mL in test [3]; above 128 µg/mL in test [4]; above 128 µg/mL in test [5]; above 128 µg/mL in test [6].

Consider `Cc1nc2ccccc2n1Cc1cn(-c2ccc(C(F)(F)F)cc2)nn1`, for which the MIC is above 128 µg/mL in test [1]; 64 µg/mL (≈ 179 µM) in test [2]; above 128 µg/mL in test [3]; above 128 µg/mL in test [4]; above 128 µg/mL in test [5]; above 128 µg/mL in test [6].

Turning to `FC(F)(F)c1ccc(-n2cc(Cn3cnc4ccccc43)nn2)cc1`, the MIC in test [1] is above 128 µg/mL; in test [2] it was 16 µg/mL (≈ 46.6 µM); in test [3], above 128 µg/mL; in test [4] it was above 128 µg/mL; in test [5], above 128 µg/mL; in test [6] it was above 128 µg/mL.

Consider `Cc1ccc2nc(-c3ccc(NCc4cn(Cc5cc(=O)oc6cc(O)ccc56)nn4)cc3)sc2c1`, for which the MIC in test [1], in test [3], in test [4], in test [5] and in test [6] was above 128 µg/mL throughout.

Take `Clc1ccc(-n2cc(Cn3cnc4ccccc43)nn2)cc1`: the MIC in test [1] is above 128 µg/mL; in test [2], 0.5 µg/mL (≈ 1.61 µM); in test [3], above 128 µg/mL; in test [4], above 128 µg/mL; in test [5], above 128 µg/mL; in test [6] it was above 128 µg/mL.

Consider `Cc1ccc2nc(-c3ccc(NCc4cn(-c5ccc(F)cc5)nn4)cc3)sc2c1`, for which the MIC was above 128 µg/mL in test [1]; 128 µg/mL (≈ 308 µM) in test [2]; above 128 µg/mL in test [3]; above 128 µg/mL in test [4]; above 128 µg/mL in test [5]; above 128 µg/mL in test [6].

Take `Fc1ccccc1-n1cc(Cn2cnc3ccccc32)nn1`: the MIC was above 128 µg/mL in test [1]; 128 µg/mL (≈ 436 µM) in test [2]; above 128 µg/mL in test [3]; above 128 µg/mL in test [4]; above 128 µg/mL in test [5]; above 128 µg/mL in test [6].
